Measurements gathered from unrelated publications.
Each line is one published result; the experiments were not run side by side.
FLT3: Receptor-type tyrosine-protein kinase FLT3 (FLT3, Homo sapiens, UniProt P36888)
FLT3 K663Q: Receptor-type tyrosine-protein kinase FLT3 (FLT3, Homo sapiens, UniProt P36888, K663Q)
FLT3 D835H: Receptor-type tyrosine-protein kinase FLT3 (FLT3, Homo sapiens, UniProt P36888, D835H)
FLT3 F691L/ITD: Receptor-type tyrosine-protein kinase FLT3 (FLT3, Homo sapiens, UniProt P36888, F691L/ITD)

| SMILES | target | test | conditions | quantity | value |
| --- | --- | --- | --- | --- | --- |
| O=C(Nc1cnn(-c2csc(C(=O)NC3COC3)c2)c1)Nc1c(F)cccc1Cl | FLT3 | enzyme activity, inhibitor | 5 µM | remaining activity | 99.2% |
| F[C@@H]1CCN(c2nccc(-c3cnn4ncccc34)n2)C1 | FLT3 K663Q | binding | 1 µM | remaining binding | 64% |
| CC(=O)c1c(NS(C)(=O)=O)c2cc(-c3ccc(Cl)cc3)c(-c3ccc(Cl)cc3Cl)nc2n(C)c1=O | FLT3 D835H | cell-free assay, competition with immobilised ligand | 1 µM | remaining binding | 96% |
| Oc1cccc(-c2nc(N3CCOCC3)c3oc4ncccc4c3n2)c1 | FLT3 | cell-free assay | 0.5 µM | remaining signal | 87.1% |
| Nc1ncnc2occ(-c3ccc(NC(=O)Nc4cc(C(F)(F)F)ccc4F)cc3)c12 | FLT3 F691L/ITD | cell-free assay, inhibitor | 20 µM | remaining signal | 6.5% |
| O=C(Nc1ccc(Oc2ccc(F)cc2)cc1)N1CCc2ncccc2[C@H]1c1ccc(F)cc1 | FLT3 F691L/ITD | cell-free assay, competition with immobilised ligand | 1 µM | remaining binding | 93% |
| Cc1ccc(C(=O)Nc2ccc(CN3CCN(C)CC3)c(C(F)(F)F)c2)cc1C#Cc1cnc2cccnn12 | Receptor-type tyrosine-protein kinase FLT3 (FLT3, Homo sapiens, UniProt P36888, N841I) | enzyme activity, inhibitor | 23.5 nM | remaining activity | 0% |
| CC(C)(O)[C@H]1CC[C@H](Nc2ccc3ncc(-c4cccc(C(F)(F)F)c4)n3n2)CC1 | FLT3 | enzyme activity, inhibitor | 1 µM | remaining activity | 6.31% |
| CNC(=O)c1cc(Oc2ccc(NC(=O)Nc3ccc(Cl)c(C(F)(F)F)c3)cc2)ccn1 | FLT3 | cell-free assay | 0.5 µM | remaining signal | 9.22% |
| C[C@H]1CCN(c2nccc(-c3cnn4ncccc34)n2)C1 | FLT3 K663Q | binding | 1 µM | remaining binding | 98% |
| Cc1cnc(-c2ccc(-c3ccc(NC(=O)Nc4c(F)cc(F)cc4F)cc3F)c3c2C(=O)NC3)[nH]1 | Receptor-type tyrosine-protein kinase FLT3 (FLT3, Homo sapiens, UniProt P36888, ITD) | enzyme activity, inhibitor | 1 µM, 90 min | activity vs control | 1.6% |
| CN(c1ccnc(CNc2nc(Nc3ccc4c(c3)CC(=O)N4)ncc2C(F)(F)F)n1)S(C)(=O)=O | FLT3 K663Q | cell-free assay, competition with immobilised ligand | 1 µM | remaining binding | 16% |
| Cc1cnc(NC2CCOCC2)nc1-n1cnc(C(=O)NC(CN)c2cc(F)cc(Cl)c2)c1 (stereo not drawn) | FLT3 | enzyme activity, inhibitor, radiometric | 1 µM | remaining activity | 94% |
| CC(=O)C1=C(C)N(c2cccc(C(F)(F)F)c2)C(=O)N[C@@H]1c1ccc(C#N)nc1 | Receptor-type tyrosine-protein kinase FLT3 (FLT3, Homo sapiens, UniProt P36888, D835V/ITD) | cell-free assay, competition with immobilised ligand | 1 µM | remaining binding | 100% |
| Cc1ccc(Nc2nccc(N(C)c3ccc4c(C)n(C)nc4c3)n2)cc1S(N)(=O)=O | FLT3 | enzyme activity, inhibitor | 0.5 µM | remaining activity | 40.7% |
| C[C@H](NC(=O)c1cnc2n1[C@](C)(Cc1ccc(C#N)cc1)C(=O)N2c1cc(Cl)c(F)c(Cl)c1)C(=O)NC1(c2ccccn2)CC1 | FLT3 | cell-free assay, competition with immobilised ligand | 1 µM | remaining binding | 100% |
| Cc1ccc(NC(=O)c2ccc(C)c(C(F)(F)F)c2)cc1C#Cc1nn(C2CCC(O)CC2)c2ncnc(N)c12 (stereo not drawn) | FLT3 | cell-free assay | 10 µM | remaining signal | 73% |
| FC(F)(F)c1ccc2c(c1)nc(-c1cccnc1)n2C1CC1 | Receptor-type tyrosine-protein kinase FLT3 (FLT3, Homo sapiens, UniProt P36888, D835Y) | cell-free assay, competition with immobilised ligand | 1 µM | remaining binding | 100% |
| Cc1[nH]c(/C=C2\C(=O)Nc3ccc(F)cc32)c(C)c1C(=O)N[C@H]1CCN(C(=O)N(C)C)C1 | FLT3 | enzyme activity, inhibitor | 0.1 µM | remaining activity | 3% |
| CC(C)(O)c1cncc(-c2nc3ccc(F)cc3n2C2CC2)c1 | Receptor-type tyrosine-protein kinase FLT3 (FLT3, Homo sapiens, UniProt P36888, D835V) | cell-free assay, competition with immobilised ligand | 1 µM | remaining binding | 96% |
| N[C@@H]1CCN(c2nccc(-c3cnn4ncccc34)n2)C1 | FLT3 D835H | binding | 1 µM | remaining binding | 100% |
